The term GI50 denotes the concentration that inhibits growth by half. As usually defined, the IC50 is the concentration that inhibits the measured activity by half. Usually EC50 stands for the concentration that produces a half-maximal response. High values mean a need for much substance, low ones an effect from little substance.

The values that follow come from ChEMBL document CHEMBL4387708, “Enhancement of Benzothiazoles as Pteridine Reductase-1 Inhibitors for the Treatment of Trypanosomatidic Infections” (J Med Chem, 2019).

A short description of data set [1]: Cytotoxicity against human U2OS cells assessed as reduction in cell number. It counts as cell-based.
The nature of data set [2]: Selectivity ratio of IC50 for Leishmania major pteridine reductase 1 to IC50 for N-terminal His-tagged Trypanosoma brucei pteridine reductase 1.
The next data set deals with Trypanosoma cruzi. The data set can be described thus: Growth inhibition of trypomastigote form of Trypanosoma cruzi Y infected in human U2OS cells at 50 uM measured after 72 hrs by DRAQ5 DNA dye based confocal microscopic analysis relative to control. The data set is classed as organism-based. As to conditions: Trypanosoma cruzi, Y, U2OS, read-out: GI.
For data set [3], the target named is Voltage-gated inwardly rectifying potassium channel KCNH2 (Homo sapiens, UniProt Q12809). In words: Displacement of Tracer Red from human ERG by fluorescence polarization assay. (In general: Fluorescence polarisation rises when a labelled molecule tumbles more slowly, as on binding a larger partner.)
Voltage-gated inwardly rectifying potassium channel KCNH2, sequence (Q12809 whole entry): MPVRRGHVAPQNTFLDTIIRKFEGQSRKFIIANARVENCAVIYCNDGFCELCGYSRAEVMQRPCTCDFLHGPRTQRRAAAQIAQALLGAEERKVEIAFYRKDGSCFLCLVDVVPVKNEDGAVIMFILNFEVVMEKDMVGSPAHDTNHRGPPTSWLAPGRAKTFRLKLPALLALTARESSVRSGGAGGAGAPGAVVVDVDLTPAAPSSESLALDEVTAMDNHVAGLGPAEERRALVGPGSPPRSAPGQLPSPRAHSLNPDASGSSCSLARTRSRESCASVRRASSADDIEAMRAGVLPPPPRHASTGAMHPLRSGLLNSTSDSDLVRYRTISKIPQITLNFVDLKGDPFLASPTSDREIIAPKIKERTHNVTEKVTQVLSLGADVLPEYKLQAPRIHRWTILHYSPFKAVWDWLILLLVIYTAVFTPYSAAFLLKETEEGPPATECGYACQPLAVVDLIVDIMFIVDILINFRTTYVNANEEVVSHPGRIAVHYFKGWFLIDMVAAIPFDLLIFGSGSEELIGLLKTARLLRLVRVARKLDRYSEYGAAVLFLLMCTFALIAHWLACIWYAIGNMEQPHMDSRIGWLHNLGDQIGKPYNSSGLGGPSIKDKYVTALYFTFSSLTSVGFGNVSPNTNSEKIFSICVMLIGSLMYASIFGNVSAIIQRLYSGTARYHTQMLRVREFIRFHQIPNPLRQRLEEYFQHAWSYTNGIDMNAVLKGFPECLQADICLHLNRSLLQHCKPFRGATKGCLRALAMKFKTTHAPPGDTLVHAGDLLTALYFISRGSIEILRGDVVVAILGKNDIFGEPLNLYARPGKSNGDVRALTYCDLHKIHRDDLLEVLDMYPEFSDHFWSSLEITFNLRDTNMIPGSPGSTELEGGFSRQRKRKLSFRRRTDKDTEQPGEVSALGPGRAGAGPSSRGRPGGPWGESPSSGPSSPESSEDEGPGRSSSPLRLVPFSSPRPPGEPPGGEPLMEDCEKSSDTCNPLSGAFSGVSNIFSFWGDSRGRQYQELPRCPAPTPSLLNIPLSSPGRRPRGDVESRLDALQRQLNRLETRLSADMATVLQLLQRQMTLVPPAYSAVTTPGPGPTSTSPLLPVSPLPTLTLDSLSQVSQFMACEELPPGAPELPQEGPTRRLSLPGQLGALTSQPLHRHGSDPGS
A further data set concerns the target Cytochrome P450 2C19 (Homo sapiens, UniProt P33261). In words: Inhibition of human CYP2C19 expressed in baculovirus infected insect cells using beetle D-luciferin as substrate preincubated for 30 mins followed by NADPH addition and measured after 30 mins by CYP450-Glo assay.
Another data set addresses Cytochrome P450 3A4 (Homo sapiens, UniProt P08684). In words: Inhibition of human CYP3A4 expressed in baculovirus infected insect cells using beetle D-luciferin as substrate preincubated for 30 mins followed by NADPH addition and measured after 30 mins by CYP450-Glo assay.
The nature of data set [4]: Cytotoxicity against human THP1 cells after 72 hrs by MTT assay. Particulars: read-out: NOAEL. The data set is classed as cell-based, THP-1. In general terms: Formazan colour is commonly taken as a measure of viable cells.
Data set [5] has as its target T1, Pteridine reductase 1 (Leishmania major) (UniProt Q01782).
T1 sequence (whole entry): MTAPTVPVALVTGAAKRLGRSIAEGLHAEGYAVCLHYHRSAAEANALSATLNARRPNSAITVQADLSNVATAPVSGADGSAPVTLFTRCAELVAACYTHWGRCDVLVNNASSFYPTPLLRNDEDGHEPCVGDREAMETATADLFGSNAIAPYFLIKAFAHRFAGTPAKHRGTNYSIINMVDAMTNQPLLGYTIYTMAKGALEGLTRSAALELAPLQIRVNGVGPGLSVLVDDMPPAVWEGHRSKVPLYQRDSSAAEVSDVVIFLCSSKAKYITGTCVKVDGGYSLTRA
In words: Inhibition of Leishmania major pteridine reductase 1 at 50 uM using di-hydrobiopterine as substrate in presence of NADPH relative to control. The method in brief:
(§1)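 Photometric PTR1 assay with NADPH and dihydrobiopterin substrate. H₄B formation is coupled non-enzymatically to cytochrome c reduction, read as signal increase at 550 nm.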

Another data set concerns Leishmania infantum. In words: Growth inhibition of luciferase expressing Leishmania infantum axenic amastigotes infected in human THP1 cells at 10 uM measured after 72 hrs by steady-glo luminescence assay relative to control. The data set is classed as organism-based. Particulars: for inhibition at 10 µM: Leishmania infantum, THP-1, 72 h, read-out: GI; for growth inhibition (GI): leishmania infantum, 72 h, 10 µM.

A further data set deals with Cytochrome P450 2D6 (Homo sapiens, UniProt P10635). In words: Inhibition of human CYP2D6 expressed in baculovirus infected insect cells using beetle D-luciferin as substrate preincubated for 30 mins followed by NADPH addition and measured after 30 mins by CYP450-Glo assay.
Cytochrome P450 2D6, sequence (P10635 whole entry): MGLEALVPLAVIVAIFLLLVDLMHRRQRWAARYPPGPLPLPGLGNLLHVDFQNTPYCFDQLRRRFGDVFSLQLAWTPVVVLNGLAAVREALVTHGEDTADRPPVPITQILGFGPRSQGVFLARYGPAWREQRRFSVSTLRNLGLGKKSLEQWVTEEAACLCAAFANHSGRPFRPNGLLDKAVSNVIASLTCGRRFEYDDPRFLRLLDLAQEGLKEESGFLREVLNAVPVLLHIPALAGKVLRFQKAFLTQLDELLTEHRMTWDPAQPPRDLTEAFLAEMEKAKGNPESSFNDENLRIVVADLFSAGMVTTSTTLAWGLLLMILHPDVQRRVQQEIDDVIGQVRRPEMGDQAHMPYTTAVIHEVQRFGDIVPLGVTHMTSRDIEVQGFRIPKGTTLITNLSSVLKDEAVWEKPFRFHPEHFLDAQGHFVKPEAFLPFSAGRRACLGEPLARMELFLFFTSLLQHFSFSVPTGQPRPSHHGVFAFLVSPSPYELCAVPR
Data set [6] concerns Trypanosoma brucei. In words: Growth inhibition of Trypanosoma brucei bloodstream forms at 10 uM measured after 72 hrs by resazurin-based fluorescence assay relative to control. The data set is classed as organism-based. As to conditions: Trypanosoma brucei, read-out: GI. In general terms: Resazurin is reduced to fluorescent resorufin, in cell work by metabolically active cells.

The nature of data set [7]: Mitochondrial toxicity in human 786-O cells measured after 6 hrs by MitoTracker Red chloromethyl-X-rosamine based assay. The data set is classed as cell-based, 786-0.
The target in another data set is Cytochrome P450 2C9 (Homo sapiens, UniProt P11712). The data set can be described thus: Inhibition of human CYP2C9 expressed in baculovirus infected insect cells using beetle D-luciferin as substrate preincubated for 30 mins followed by NADPH addition and measured after 30 mins by CYP450-Glo assay.
Cytochrome P450 2C9, sequence (P11712 whole entry): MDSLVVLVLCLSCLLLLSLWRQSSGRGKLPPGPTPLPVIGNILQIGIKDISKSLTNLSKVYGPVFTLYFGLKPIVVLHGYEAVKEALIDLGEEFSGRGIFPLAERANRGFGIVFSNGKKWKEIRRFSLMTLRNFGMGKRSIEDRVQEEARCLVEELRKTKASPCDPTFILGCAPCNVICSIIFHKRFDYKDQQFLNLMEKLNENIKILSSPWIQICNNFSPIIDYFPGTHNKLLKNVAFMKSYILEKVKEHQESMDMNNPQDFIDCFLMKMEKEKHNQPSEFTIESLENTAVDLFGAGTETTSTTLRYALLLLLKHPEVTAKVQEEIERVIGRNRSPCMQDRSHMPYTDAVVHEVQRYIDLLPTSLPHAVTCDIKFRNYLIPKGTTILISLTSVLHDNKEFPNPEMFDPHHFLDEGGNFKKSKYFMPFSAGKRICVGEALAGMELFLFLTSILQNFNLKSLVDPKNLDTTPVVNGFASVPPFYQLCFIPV
A short description of data set [8]: Cytotoxicity against human A549 cells after 48 hrs by Celltiter-glo assay. It counts as cell-based.
Data set [9] deals with Trypanosoma brucei. The data set can be described thus: Growth inhibition of Trypanosoma brucei bloodstream forms measured after 72 hrs by resazurin-based fluorescence assay. The data set is classed as organism-based. The method in brief:
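Mid-log bloodstream-form T. brucei were seeded at a final 5 x 10^3/mL in supplemented HMI-9 with serial compound dilutions. Cultures ran 72 h at 37 °C, 5% CO₂, then 4 h more after resazurin. Fluorescence was read at ex 540/em 620 nm, and EC₅₀ was fitted by non-linear regression.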

The target of a further data set is T2, Cytochrome P450 1A2 (Homo sapiens, UniProt P05177).
T2 sequence (P05177 whole entry): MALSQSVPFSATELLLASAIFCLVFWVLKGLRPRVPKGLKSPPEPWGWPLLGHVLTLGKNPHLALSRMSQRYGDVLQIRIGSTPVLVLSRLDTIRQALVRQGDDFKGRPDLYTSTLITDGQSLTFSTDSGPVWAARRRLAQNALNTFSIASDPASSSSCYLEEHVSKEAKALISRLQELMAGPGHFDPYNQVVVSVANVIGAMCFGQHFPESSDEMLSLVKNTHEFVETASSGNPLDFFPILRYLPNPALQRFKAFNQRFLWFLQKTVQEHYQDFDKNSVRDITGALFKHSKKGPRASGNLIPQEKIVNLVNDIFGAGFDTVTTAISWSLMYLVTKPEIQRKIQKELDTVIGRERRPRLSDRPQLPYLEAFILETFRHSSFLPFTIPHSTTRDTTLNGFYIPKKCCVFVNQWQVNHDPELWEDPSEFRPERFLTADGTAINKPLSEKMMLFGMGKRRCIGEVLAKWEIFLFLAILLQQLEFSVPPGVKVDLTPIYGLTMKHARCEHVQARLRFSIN
The data set can be described thus: Inhibition of human CYP1A2 expressed in baculovirus infected insect cells using beetle D-luciferin as substrate preincubated for 30 mins followed by NADPH addition and measured after 30 mins by CYP450-Glo assay.

In data set [10] the test system is Trypanosoma brucei. In words: Inhibition of N-terminal His-tagged Trypanosoma brucei pteridine reductase 1 at 50 uM using di-hydrobiopterine as substrate measured at 1 min interval for 50 mins in presence of NADPH relative to control. In short, it runs like this: as §1
Data set [11] in a line: Inhibition of N-terminal His-tagged Trypanosoma brucei pteridine reductase 1 using di-hydrobiopterine as substrate measured at 1 min interval for 50 mins in presence of NADPH. The method in brief: as §1
A further data set deals with T3, Pteridine reductase 1 (Leishmania major, UniProt Q01782).
T3 sequence (Q01782 whole entry): T1 sequence (whole entry)
The data set can be described thus: Inhibition of Leishmania major pteridine reductase 1 using di-hydrobiopterine as substrate in presence of NADPH. In short, it runs like this: as §1

Data set [12] deals with Trypanosoma brucei. In words: Inhibition of PTR1 in Trypanosoma brucei bloodstream forms assessed as potentiation of methotrexate-induced parasitic cell growth inhibition by measuring potentiation index at 10 uM measured after 72 hrs by resazurin-based fluorescence assay relative to control (methotrexate). It counts as functional. In short, it runs like this:
(§2)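 Bloodstream-form T. brucei resazurin assay: 72 h at 37 °C, 5% CO₂, then fluorescence at ex 540/em 620 nm. Benzothiazole was tested at 10 μM alone and with 4 μM methotrexate. The index is the combination's activity divided by the sum of the activities of 10 μM benzothiazole and 4 μM methotrexate given separately.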

Data set [13] deals with Trypanosoma brucei. The data set can be described thus: Inhibition of PTR1 in Trypanosoma brucei bloodstream forms assessed as potentiation of methotrexate-induced parasitic cell growth inhibition at 10 uM measured after 72 hrs by resazurin-based fluorescence assay (reference value: 19 +/- 6%). The method in brief:
as §2

Calls of active or inactive are those of the source. No cut-off for these calls is given here.

Cytochrome P450 3A4, sequence (P08684 whole entry): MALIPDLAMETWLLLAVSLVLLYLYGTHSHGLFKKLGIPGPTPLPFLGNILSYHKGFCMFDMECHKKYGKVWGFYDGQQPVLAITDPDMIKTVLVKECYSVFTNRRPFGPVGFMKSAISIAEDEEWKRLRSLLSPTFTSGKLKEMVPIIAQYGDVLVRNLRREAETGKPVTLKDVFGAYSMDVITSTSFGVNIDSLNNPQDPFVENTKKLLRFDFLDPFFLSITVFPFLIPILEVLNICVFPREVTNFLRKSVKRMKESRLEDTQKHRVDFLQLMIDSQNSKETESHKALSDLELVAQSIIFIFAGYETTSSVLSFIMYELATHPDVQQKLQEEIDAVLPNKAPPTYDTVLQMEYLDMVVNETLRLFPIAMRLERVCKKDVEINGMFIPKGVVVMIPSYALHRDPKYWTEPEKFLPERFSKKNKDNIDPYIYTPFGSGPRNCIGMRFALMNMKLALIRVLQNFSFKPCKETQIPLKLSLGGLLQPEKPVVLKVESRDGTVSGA
Cytochrome P450 2C19, sequence (P33261 whole entry): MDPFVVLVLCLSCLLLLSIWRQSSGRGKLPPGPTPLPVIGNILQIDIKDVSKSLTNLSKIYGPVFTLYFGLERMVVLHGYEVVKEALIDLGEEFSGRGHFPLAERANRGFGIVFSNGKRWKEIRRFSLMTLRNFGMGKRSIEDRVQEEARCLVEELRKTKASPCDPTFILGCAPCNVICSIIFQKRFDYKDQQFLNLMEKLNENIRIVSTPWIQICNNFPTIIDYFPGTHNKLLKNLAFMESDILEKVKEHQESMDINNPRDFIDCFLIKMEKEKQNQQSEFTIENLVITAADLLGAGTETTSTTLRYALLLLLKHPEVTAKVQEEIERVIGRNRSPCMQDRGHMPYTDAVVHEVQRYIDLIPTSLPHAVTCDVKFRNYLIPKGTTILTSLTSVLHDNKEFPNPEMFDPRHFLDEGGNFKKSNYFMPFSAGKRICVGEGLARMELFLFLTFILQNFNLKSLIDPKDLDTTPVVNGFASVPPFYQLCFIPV

As to `Nc1nc2c(O)cc(C(=O)NCc3ccc(Cl)c(Cl)c3)cc2s1`, the 50% growth inhibitory concentration (GI50) in [1] was above 25 µM. The Ratio IC50 in data set [2] lay in the range of 2 to 100. Moreover, the inhibition at 50 µM in the data set with Trypanosoma cruzi turned out to be 42%. In addition, the IC50 (in data set [3]; on Cytochrome P450 2C19; at Cytochrome P450 3A4; against Cytochrome P450 2D6; against Cytochrome P450 2C9; against Cytochrome P450 1A2) was above 25 µM each time. Besides, the MNTC at 72 h in data set [4] was above 25 µM. Moreover, the results for the inhibition (in data set [5]; with Trypanosoma brucei [10]) were 8.7% and 11.8%, respectively. The inhibition at 10 µM is 24% in the data set with Leishmania infantum and above 60% with Trypanosoma brucei [6]. The compound further returned an IC50 at 6 h in [7] above 25 µM. Further, the GI50 at 48 h in data set [8] was above 25 µM. The same compound showed an EC50 in the data set with Trypanosoma brucei [9] of 5.9 µM.
As for `COc1ccc(CN(Cc2ccc(Cl)c(Cl)c2)C(=O)c2ccc3nc(N)sc3c2)cc1OC`, the GI50 in data set [1] was above 25 µM. Also, the Ratio IC50 in [2] is 2 to 100. The inhibition at 50 µM with Trypanosoma cruzi amounted to 47.9%. Also, the IC50 was 15.9 µM in [11]; above 25 µM in data set [3]; below 10 µM against Cytochrome P450 2C19; below 10 µM at Cytochrome P450 3A4; below 10 µM on Cytochrome P450 2D6; “Not Active” at Pteridine reductase 1. The IC50 against Cytochrome P450 2C9 was below 10 µM; against Cytochrome P450 1A2 it was above 25 µM. Besides, in data set [4], the MNTC at 72 h is 10 to 25 µM. Further, the inhibition result in data set [5] is “inactive”. In addition, the figures for the inhibition at 10 µM with Leishmania infantum and in the data set on Trypanosoma brucei [6] were 9% and above 60%, respectively. Moreover, the 50% inhibitory concentration (IC50) at 6 h in data set [7] was 10 to 25 µM. The 50% growth inhibitory concentration (GI50) at 48 h in data set [8] is above 25 µM. Besides, in the data set on Trypanosoma brucei [9], the EC50 was 9.7 µM. Besides, the inhibition with Trypanosoma brucei [10] is above 60%.
For `Nc1nc2ccc(OCc3ccc(Cl)c(Cl)c3)cc2s1`, in data set [1], the concentration for 50% growth inhibition (GI50) was above 25 µM. Besides, the Ratio with Trypanosoma brucei [12] is reported as 1.2. Also, the Ratio IC50 in [2] lay in the range of 2 to 100. In the data set with Trypanosoma cruzi, the inhibition at 50 µM was found to be 7.24%. Besides, the IC50 in [11] is 3.4 µM; in data set [3], above 25 µM; against Cytochrome P450 2C19 it was below 10 µM; on Cytochrome P450 3A4, below 10 µM; against Cytochrome P450 2D6, 10 to 25 µM; at Pteridine reductase 1, “Not Active”. For the same compound, the IC50 at Cytochrome P450 2C9 is above 25 µM; against Cytochrome P450 1A2, below 10 µM. In addition, the values for the growth inhibition (GI) in the data set on Trypanosoma brucei [13] and in the data set with Leishmania infantum were 89% and “Non-Toxic”, respectively. The MNTC at 72 h in data set [4] was above 25 µM. In data set [5], the inhibition entry was “inactive”. In the data set with Trypanosoma brucei [6], the inhibition at 10 µM was in the range of 42 to 55%. For the same compound, the concentration for half-maximal inhibition (IC50) at 6 h in data set [7] is above 25 µM. For the same compound, the GI50 at 48 h in data set [8] was above 25 µM. Moreover, the inhibition in the data set on Trypanosoma brucei [10] was above 60%.
On to `N#Cc1ccc(COc2ccc3nc(N)sc3c2)cc1`, for which the 50% growth inhibitory concentration (GI50) in data set [1] is above 25 µM. In the data set on Trypanosoma brucei [12], the Ratio was 2. Also, in data set [2], the Ratio IC50 lay within 2 to 100. For the same compound, in the data set with Trypanosoma cruzi, the inhibition at 50 µM came to 15.4%. Further, the IC50 in data set [11] was 0.67 µM; in data set [3] it was above 25 µM; on Cytochrome P450 2C19 it was below 10 µM; against Cytochrome P450 3A4 it was 10 to 25 µM; against Cytochrome P450 2D6, above 25 µM; at Pteridine reductase 1 (read-out: IC50) it was 86.5 µM. For the same compound, the concentration for half-maximal inhibition (IC50) on Cytochrome P450 2C9 and on Cytochrome P450 1A2 was above 25 µM each time. Also, the growth inhibition (GI) in the data set with Trypanosoma brucei [13] was 80%; in the data set with Leishmania infantum it was “Non-Toxic”. The MNTC at 72 h in data set [4] lay in the range of 10 to 25 µM. The inhibition (in data set [5]; in the data set with Trypanosoma brucei [10]) was above 60% in each case. Further, in the data set on Trypanosoma brucei [6], the inhibition at 10 µM lay within 21 to 27%. This compound showed an IC50 at 6 h in data set [7] above 25 µM. The GI50 at 48 h in data set [8] was in the range of 10 to 25 µM.
